Experimental data taken from ChEMBL document CHEMBL1828601, “Small molecule peptidomimetic inhibitors of importin α/β mediated nuclear transport” (Bioorg Med Chem, 2010).
Calls of active or inactive are those of the source. The rule behind the calls is not given here.

Test system: FGM
Test: Inhibition of importin alpha/beta-mediated nuclear transportation of Alexa555-BSA-NLS in human FGM cell nucleus at 500 uM after 30 mins by fluorescence microscopy
Type: cell-based

Row | Structure (SMILES) | inhibition
1 | COc1ccc(C[C@H](N)C(=O)N2C[C@@H](C(=O)NCCCCN)[C@H](C(=O)NCCc3ccc4ccccc4c3)C2)cc1 | inactive
2 | CSCC[C@H](N)C(=O)N1C[C@@H](C(=O)NCCc2c[nH]c3ccccc23)[C@H](C(=O)NCCc2c[nH]c3ccccc23)C1 | inactive
3 | CC[C@H](C)[C@H](NC(=O)c1ccc(NC(=O)[C@@H](N)C(C)C)c(OCc2c[nH]cn2)c1)C(=O)O | inactive
4 | CC(C)COc1cc(C(=O)N[C@@H](Cc2ccc3ccccc3c2)C(=O)O)ccc1NC(=O)[C@@H](N)C(C)C | inactive
5 | CC[C@H](N)C(=O)Nc1ccc(C(=O)N[C@@H](Cc2ccc3ccccc3c2)C(=O)O)cc1OCC(C)C | inactive
6 | CC(C)[C@H](N)C(=O)Nc1ccc(C(=O)N[C@@H](CCc2ccccc2)C(=O)O)cc1OCc1ccccc1 | Active
7 | CC[C@@H](C)[C@H](N)C(=O)Nc1ccc(C(=O)N[C@@H](CCc2ccccc2)C(=O)O)cc1OCc1ccc(Cl)cc1 | Active
8 | CC(C)[C@H](N)C(=O)Nc1ccc(C(=O)N[C@@H](CCc2ccccc2)C(=O)O)cc1OCc1ccc(Cl)cc1 | inactive
9 | N[C@@H](Cc1c[nH]cn1)C(=O)Nc1ccc(C(=O)N[C@@H](CCc2ccccc2)C(=O)O)cc1OCc1ccc(Cl)cc1 | inactive
10 | CC(C)COc1cc(C(=O)N[C@@H](Cc2ccc3ccccc3c2)C(=O)O)ccc1NC(=O)[C@@H](N)Cc1c[nH]cn1 | inactive
11 | COc1ccc(C[C@H](N)C(=O)N2C[C@@H](C(=O)NCCc3c[nH]c4ccccc34)[C@H](C(=O)NCCc3c[nH]c4ccccc34)C2)cc1 | inactive
12 | CC(C)[C@H](N)C(=O)N1C[C@@H](C(=O)NCCc2c[nH]c3ccccc23)[C@H](C(=O)NCCc2c[nH]c3ccccc23)C1 | inactive
13 | N[C@@H](Cc1cnc[nH]1)C(=O)N1C[C@@H](C(=O)NCCc2c[nH]c3ccccc23)[C@H](C(=O)NCCc2c[nH]c3ccccc23)C1 | inactive
14 | CC(C)COc1cc(C(=O)N[C@@H](Cc2ccc3ccccc3c2)C(=O)O)ccc1NC(=O)[C@@H](N)CC(N)=O | inactive
15 | N[C@@H](Cc1ccccc1)C(=O)N1C[C@@H](C(=O)NCCc2c[nH]c3ccccc23)[C@H](C(=O)NCCc2c[nH]c3ccccc23)C1 | inactive
16 | CC(C)COc1cc(C(=O)N[C@@H](Cc2ccc3ccccc3c2)C(=O)O)ccc1NC(=O)[C@H](C)N | Active
17 | CC(C)COc1cc(C(=O)N[C@@H](Cc2ccc3ccccc3c2)C(=O)O)ccc1NC(=O)[C@@H](N)CC(=O)O | inactive
18 | CC(C)COc1cc(C(=O)N[C@@H](Cc2ccc3ccccc3c2)C(=O)O)ccc1NC(=O)[C@@H](N)CCc1ccccc1 | inactive
19 | CC(C)COc1cc(C(=O)N[C@@H](Cc2ccc3ccccc3c2)C(=O)O)ccc1NC(=O)[C@@H](N)Cc1ccc(O)cc1 | Active
20 | N[C@@H](CCc1ccccc1)C(=O)Nc1ccc(C(=O)N[C@@H](CCc2ccccc2)C(=O)O)cc1OCc1ccccc1 | Active
21 | N[C@@H](Cc1ccccc1)C(=O)Nc1ccc(C(=O)N[C@@H](CCc2ccccc2)C(=O)O)cc1OCc1ccccc1 | Active
22 | N[C@@H](Cc1c[nH]cn1)C(=O)Nc1ccc(C(=O)N[C@@H](CCc2ccccc2)C(=O)O)cc1OCc1ccccc1 | inactive

Row | Structure (SMILES) | inhibition
23 | N[C@@H](CC(=O)O)C(=O)N1C[C@@H](C(=O)NCCc2c[nH]c3ccccc23)[C@H](C(=O)NCCc2c[nH]c3ccccc23)C1 | inactive
24 | CC(C)COc1cc(C(=O)N[C@@H](Cc2ccc3ccccc3c2)C(=O)O)ccc1NC(=O)[C@@H](N)Cc1ccc2ccccc2c1 | inactive
25 | N[C@@H](Cc1c[nH]c2ccccc12)C(=O)N1C[C@@H](C(=O)NCCc2c[nH]c3ccccc23)[C@H](C(=O)NCCc2c[nH]c3ccccc23)C1 | inactive
26 | N[C@@H](Cc1ccc2ccccc2c1)C(=O)Nc1ccc(C(=O)N[C@@H](CCc2ccccc2)C(=O)O)cc1OCc1ccccc1 | inactive
27 | CSCC[C@H](N)C(=O)Nc1ccc(C(=O)N[C@@H](CCc2ccccc2)C(=O)O)cc1OCc1ccccc1 | Active
28 | N[C@@H](CO)C(=O)N1C[C@@H](C(=O)NCCc2c[nH]c3ccccc23)[C@H](C(=O)NCCc2c[nH]c3ccccc23)C1 | inactive
29 | CC(C)COc1cc(C(=O)N[C@@H](Cc2ccc3ccccc3c2)C(=O)O)ccc1NC(=O)[C@@H](N)Cc1ccc(Cl)cc1 | inactive
30 | C[C@H](N)C(=O)N1C[C@@H](C(=O)NCCc2c[nH]c3ccccc23)[C@H](C(=O)NCCc2c[nH]c3ccccc23)C1 | inactive
31 | N[C@@H](Cc1ccc(Cl)cc1)C(=O)N1C[C@@H](C(=O)NCCc2c[nH]c3ccccc23)[C@H](C(=O)NCCc2c[nH]c3ccccc23)C1 | inactive
32 | CC[C@H](N)C(=O)Nc1ccc(C(=O)N[C@@H](CCc2ccccc2)C(=O)O)cc1OCc1ccccc1 | Active
33 | C[C@@H](O)[C@H](N)C(=O)Nc1ccc(C(=O)N[C@@H](CCc2ccccc2)C(=O)O)cc1OCc1ccccc1 | Active
34 | N[C@@H](Cc1ccc(O)cc1)C(=O)N1C[C@@H](C(=O)NCCc2c[nH]c3ccccc23)[C@H](C(=O)NCCc2c[nH]c3ccccc23)C1 | inactive
35 | CSCC[C@H](N)C(=O)Nc1ccc(C(=O)N[C@@H](Cc2ccc3ccccc3c2)C(=O)O)cc1OCC(C)C | inactive
36 | N[C@@H](CO)C(=O)Nc1ccc(C(=O)N[C@@H](CCc2ccccc2)C(=O)O)cc1OCc1ccccc1 | Active
37 | N[C@@H](CCc1ccc(Cl)cc1)C(=O)N1C[C@@H](C(=O)NCCc2c[nH]c3ccccc23)[C@H](C(=O)NCCc2c[nH]c3ccccc23)C1 | inactive
38 | NCCCC[C@H](N)C(=O)Nc1ccc(C(=O)N[C@@H](CCc2ccccc2)C(=O)O)cc1OCc1ccccc1 | Active
39 | CC(C)C[C@H](N)C(=O)N1C[C@@H](C(=O)NCCc2c[nH]c3ccccc23)[C@H](C(=O)NCCc2c[nH]c3ccccc23)C1 | inactive
40 | COc1ccc(C[C@H](N)C(=O)Nc2ccc(C(=O)N[C@@H](Cc3ccc4ccccc4c3)C(=O)O)cc2OCC(C)C)cc1 | Active
41 | C[C@@H](O)[C@H](N)C(=O)N1C[C@@H](C(=O)NCCc2c[nH]c3ccccc23)[C@H](C(=O)NCCc2c[nH]c3ccccc23)C1 | inactive
42 | N[C@@H](CC(=O)O)C(=O)Nc1ccc(C(=O)N[C@@H](CCc2ccccc2)C(=O)O)cc1OCc1ccccc1 | inactive
43 | NCCCC[C@H](N)C(=O)N1C[C@@H](C(=O)NCCc2c[nH]c3ccccc23)[C@H](C(=O)NCCc2c[nH]c3ccccc23)C1 | Active
44 | N[C@@H](CCc1ccc(O)cc1)C(=O)N1C[C@@H](C(=O)NCCc2c[nH]c3ccccc23)[C@H](C(=O)NCCc2c[nH]c3ccccc23)C1 | inactive

Row | Structure (SMILES) | inhibition
45 | CC(C)COc1cc(C(=O)N[C@@H](Cc2ccc3ccccc3c2)C(=O)O)ccc1NC(=O)[C@@H](N)Cc1ccccc1 | Active
46 | CC(C)COc1cc(C(=O)N[C@@H](Cc2ccc3ccccc3c2)C(=O)O)ccc1NC(=O)CN | inactive
47 | N[C@@H](Cc1ccc(Cl)cc1)C(=O)Nc1ccc(C(=O)N[C@@H](CCc2ccccc2)C(=O)O)cc1OCc1ccccc1 | inactive
48 | CC[C@H](C)[C@H](N)C(=O)Nc1ccc(C(=O)N[C@@H](Cc2ccc3ccccc3c2)C(=O)O)cc1OCC(C)C | inactive
49 | CC(C)COc1cc(C(=O)N[C@@H](Cc2ccc3ccccc3c2)C(=O)O)ccc1NC(=O)[C@@H](N)CO | inactive
50 | C[C@H](N)C(=O)Nc1ccc(C(=O)N[C@@H](CCc2ccccc2)C(=O)O)cc1OCc1ccccc1 | inactive
51 | N[C@@H](CCc1ccccc1)C(=O)N1C[C@@H](C(=O)NCCc2c[nH]c3ccccc23)[C@H](C(=O)NCCc2c[nH]c3ccccc23)C1 | inactive
52 | N[C@@H](Cc1ccc2ccccc2c1)C(=O)N1C[C@@H](C(=O)NCCc2c[nH]c3ccccc23)[C@H](C(=O)NCCc2c[nH]c3ccccc23)C1 | inactive
53 | COc1ccc(C[C@H](N)C(=O)Nc2ccc(C(=O)N[C@@H](CCc3ccccc3)C(=O)O)cc2OCc2ccccc2)cc1 | inactive
54 | CC(C)COc1cc(C(=O)N[C@@H](Cc2ccc3ccccc3c2)C(=O)O)ccc1NC(=O)[C@@H](N)CCCCN | inactive
55 | N[C@@H](Cc1c[nH]c2ccccc12)C(=O)Nc1ccc(C(=O)N[C@@H](CCc2ccccc2)C(=O)O)cc1OCc1ccccc1 | inactive
56 | CC(C)COc1cc(C(=O)N[C@@H](Cc2ccc3ccccc3c2)C(=O)O)ccc1NC(=O)[C@@H](N)Cc1c[nH]c2ccccc12 | inactive
57 | CC(C)C[C@H](N)C(=O)Nc1ccc(C(=O)N[C@@H](CCc2ccccc2)C(=O)O)cc1OCc1ccccc1 | Active
58 | CC(C)COc1cc(C(=O)N[C@@H](Cc2ccc3ccccc3c2)C(=O)O)ccc1NC(=O)[C@@H](N)CC(C)C | inactive
59 | N[C@@H](Cc1ccc(O)cc1)C(=O)Nc1ccc(C(=O)N[C@@H](CCc2ccccc2)C(=O)O)cc1OCc1ccccc1 | Active
60 | CC(C)COc1cc(C(=O)N[C@@H](Cc2ccc3ccccc3c2)C(=O)O)ccc1NC(=O)[C@@H](N)[C@@H](C)O | inactive
61 | NC(=O)C[C@H](N)C(=O)N1C[C@@H](C(=O)NCCc2c[nH]c3ccccc23)[C@H](C(=O)NCCc2c[nH]c3ccccc23)C1 | inactive
62 | NCC(=O)Nc1ccc(C(=O)N[C@@H](CCc2ccccc2)C(=O)O)cc1OCc1ccccc1 | Active
63 | CC[C@H](C)[C@H](N)C(=O)N1C[C@@H](C(=O)NCCc2c[nH]c3ccccc23)[C@H](C(=O)NCCc2c[nH]c3ccccc23)C1 | inactive
64 | NC(=O)C[C@H](N)C(=O)Nc1ccc(C(=O)N[C@@H](CCc2ccccc2)C(=O)O)cc1OCc1ccccc1 | inactive

Test system: FGM
Test: Inhibition of importin alpha/beta-mediated nuclear transportation of Alexa555-GST-M9 in human FGM cell nucleus at 500 uM after 30 mins by fluorescence microscopy
Type: cell-based
Outline: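 Transportin-dependent import measured the same way in permeabilized FGM cells, with 0.5 μM Alexa555-GST-M9 cargo in place of BSA-NLS. Conditions: 3 mg/ml HeLa cytosol, ATP-regenerating system, 0.2 mM GTP, 1% DMSO, 30 min at 30°C. Positive control was 1 mg/ml WGA. Nuclear cargo fluorescence quantified per nucleus by automated imaging.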

Row | Structure (SMILES) | inhibition
65 | COc1ccc(C[C@H](N)C(=O)N2C[C@@H](C(=O)NCCCCN)[C@H](C(=O)NCCc3ccc4ccccc4c3)C2)cc1 | inactive
66 | CC[C@H](C)[C@H](NC(=O)c1ccc(NC(=O)[C@@H](N)C(C)C)c(OCc2c[nH]cn2)c1)C(=O)O | inactive
67 | CC[C@@H](C)[C@H](N)C(=O)Nc1ccc(C(=O)N[C@@H](CCc2ccccc2)C(=O)O)cc1OCc1ccc(Cl)cc1 | Active
68 | CC(C)[C@H](N)C(=O)Nc1ccc(C(=O)N[C@@H](CCc2ccccc2)C(=O)O)cc1OCc1ccc(Cl)cc1 | inactive
69 | N[C@@H](Cc1c[nH]cn1)C(=O)Nc1ccc(C(=O)N[C@@H](CCc2ccccc2)C(=O)O)cc1OCc1ccc(Cl)cc1 | inactive
